# PLC-gamma1 inh: PLC-gamma1 (human) inhibition, primary screen | P19174 | purified PLC-gamma1, fluorogenic substrate, fluorescence | inhibition, % at 12.2 µM | 0.84% of 370,000 active | AID 720700
# DDE Tn6 FP inh: disrupts Tn6 cyclic peptide binding to fibrin D-Dimer-E complex. P02675. Fibrin DD(E) TRITC-Tn6 fluorescence polarization displacement. inhibition, % at 8.3 µM. 0.21% of 370,000 active;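 active = inhibition above a per-campaign cutoff: mean of compounds within control limits plus 3 SD, cut at about 15% in these data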;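 note: 0% = median of all compound wells on the plate and 100% = blocking peptide control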
# Target sequence (P02675 whole entry, looked up): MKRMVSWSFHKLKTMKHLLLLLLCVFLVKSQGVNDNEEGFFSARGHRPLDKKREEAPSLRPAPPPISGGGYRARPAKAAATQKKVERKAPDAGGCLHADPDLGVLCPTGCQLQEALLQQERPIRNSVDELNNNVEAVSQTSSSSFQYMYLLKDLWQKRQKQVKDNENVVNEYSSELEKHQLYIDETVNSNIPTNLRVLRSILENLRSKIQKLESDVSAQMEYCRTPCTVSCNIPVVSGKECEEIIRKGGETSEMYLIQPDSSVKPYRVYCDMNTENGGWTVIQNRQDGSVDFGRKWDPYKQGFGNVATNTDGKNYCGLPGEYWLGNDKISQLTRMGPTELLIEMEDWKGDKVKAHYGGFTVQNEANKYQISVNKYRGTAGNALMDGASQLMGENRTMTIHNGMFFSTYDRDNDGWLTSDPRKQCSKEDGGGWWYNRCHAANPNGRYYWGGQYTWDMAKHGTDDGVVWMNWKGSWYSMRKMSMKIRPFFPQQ
# KLK7 zymogen act: proKLK7 (human) activation, primary screen; P49862; purified proKLK7, EDANS-DABCYL substrate fluorescence; 100% is mature enzyme control, 0% vehicle; activation, % at 7 µM; 0.9% of 370,000 active;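 active = activation above the mean of all tested compounds plus 3 SD, computed per campaign excluding outliers beyond control limits, cut at about 13% in these data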
# NRP1-CendR mod: alters CendR peptide binding to human NRP-1. FAM-RPARPAR peptide binding to NRP-1, fluorescence polarization. inhibition, % at 25 µM. 0.85% of 360,000 active. AID 602438;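 active = inhibition or corrected inhibition above about 18%, plus a signal ratio from 0.5 to 1.5, limit read from the data, passing the limit was not always enough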
# PLC-beta3 inh: inhibitors of human phospholipase C beta3 | Q01970 | Purified PLC-beta3, fluorogenic substrate, fluorescence | inhibition, % at 12.2 µM | 0.18% of 370,000 active | AID 720704; in the data active = inhibition above about 11%;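 note: 0% = median of compound wells on plate and 100% = full blocker control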
# DDE Tn7 FP inh: disrupts Tn7 cyclic peptide binding to fibrin D-Dimer-E complex. FP displacement of FITC-Tn7 peptide from fibrin DD(E); 0% = median of compound wells per plate. AID 720508. inhibition, % at 8.3 µM. 0.13% of 370,000 active. P02675;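 active = inhibition above the mean of compounds falling within the control limits plus 3 SD of them, cut at about 14% in these data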;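 note: 0% = plate median of compound wells and 100% = 10 µM Aha-Tn7 peptide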
#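 Assay system: Fibrin-DD(E) protein isolated from polymerized human fibrin clots; read-out basis: percent inhibition; medium: Tris/NaCl/CaCl2 buffer, pH 7.8; signal: FP measurement; incubation: 10 min plus 3 h, room temperature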
# PLCg1 ctr: counter-screen for PLC-beta3 inhibitors: inhibitors of human PLC-gamma1. purified PLC-gamma1, fluorogenic substrate, fluorescence. shares compounds with PLC-gamma1 inh. 3.1% of 3,300 active. inhibition, % at 12.3 µM. AID 743258
# PLCbeta3 conf: human PLC-beta3 inhibition, confirmation; purified PLC-beta3, fluorogenic substrate fluorescence; shares compounds with PLC-gamma1 inh; inhibition, % at 12.3 µM; 1% of 3,300 active; in the data active = inhibition above about 11%
# Active calls of the source: *; / = not tested or not shown; ! = not active in a repeat. Shown are actives, neighbours in structure and some others; about 3% of the full set was active somewhere. Cut-off read from the data, not from the text of the source, unless noted: active = inhibition above about 9.5%; inactive = the rest.
SMILES,PLC-gamma1 inh,DDE Tn6 FP inh,KLK7 zymogen act,NRP1-CendR mod,PLC-beta3 inh,DDE Tn7 FP inh,PLCg1 ctr,PLCbeta3 conf
CC(=O)Nc1ccc2nc(SCC(=O)NCCOc3ccccc3)sc2c1,7,1,0,4,-1,4,/,/
COc1cc(N)c(Cl)cc1C(=O)NC1CCN(CCCOc2ccc(F)cc2)CC1OC (configuration not stated),11*,9,-1,/,4,-3,-4,-1
CSC(=N/N=C(\N)c1cnccn1)SC,13*,-6,-1,-2,6,-4,5,1
O=C(Nc1nc(COc2ccccc2)cs1)C12CC3CC(CC(C3)C1)C2,9,-12,1,-6,11*,3,8,9
COc1cccc(C(=O)Nc2ccc(-n3nncc3C(C)(C)C)cc2)c1,9,-7,0,-4,12*,0,-151,4
CC(=O)NC(Cc1ccc(F)cc1)C(=O)NC1CCN(C(=O)Nc2cccc(C)c2)CC1 (configuration not stated),10*,-3,0,7,-5,-3,6,3
CC(=O)N=c1sc(C(C)(C)C)c(C)n1C,9.8*,-5,0,10,1,3,-2,-4
Cc1ccc(S(=O)(=O)N/N=C/c2c(F)cccc2Cl)cc1,11*,-3,0,-8,2,-5,-8,-8
Cc1nn(-c2ccccc2)c(OC(=O)c2cccs2)c1S(=O)(=O)c1ccc([N+](=O)[O-])cc1,15*,-8,0,16,20*,0,4,5
CC(=O)C1(C(=O)NC2CCCC2)CC(c2ccccn2)=NO1 (configuration not stated),-4,-3,-1,/,0,9,/,/
NC(=O)c1ccc(-n2nc(C(F)(F)F)c3c2CCCC3)cc1,0,-1,0,-4,-3,5,/,/
COCc1nnc(NC(=O)c2ccc(NC(C)=O)cc2)s1,4,2,0,1,14*,2,-6,-1
Cc1ccc(N2CC(C(=O)Nc3ccc(S(=O)(=O)N4CCCC4)cc3)CC2=O)cc1 (configuration not stated),15*,0,1,-2,2,-11,-1,0
CCOc1ccc(CC2S/C(=N/c3ccccn3)NC2=O)cc1 (configuration not stated),11*,3,0,5,-1,-3,-7,-5
O=S(=O)(Nc1nc2ccccc2s1)c1cc(F)ccc1F,9.5*,0,0,12,-1,-5,-7,-3
O=C(c1ccc(Cl)cc1)N1CCN(c2ccc(F)cc2)CC1,11*,3,0,-4,5,-7,-4,0
O=C1CCCCC1CCS(=O)(=O)NCc1ccccc1 (configuration not stated),-2,11,0,/,1,3,/,/
C=CCN1C(=O)[C@@H](CC(=O)NCCc2ccccc2OC)[C@]2(C(=O)OC)CCCCC=C12,2,1,0,/,2,-1,/,/
CCOc1nc2ccccc2cc1C=O,0,6,-1,-5,-6,7,/,/
Cc1cccc(NC(=O)Cn2c(O)c(N=NC(=O)c3ccccc3O)c3ccccc32)c1,11*,0,-1,-9,2,-8,8,-1
Cn1c(SC/C=C/c2ccccc2)nnc1-c1ccco1,0,-7,0,8,0,-8,/,/
CC(=O)Nc1cncc(-c2ccccc2C(C)=O)n1,-2,-4,0,8,-4,10,/,/
O=C(Nc1ccc(-c2cnco2)cc1)c1ccc(F)cc1F,-4,-3,1,2,-6,11,/,/
CCCC/C=C1/[C@H](c2ccc(Cl)cc2)N(Cc2ccc3c(c2)OCO3)C2=N[C@H](c3ccccc3)CC(=O)N21,-4,14,-1,/,-3,3,/,/
COc1ccccc1OCCNC(=O)CSC(=S)N1CCCC1,0,-3,0,-6,-3,0,/,/
SMILES,PLC-gamma1 inh,DDE Tn6 FP inh,KLK7 zymogen act,NRP1-CendR mod,PLC-beta3 inh,DDE Tn7 FP inh,PLCg1 ctr,PLCbeta3 conf
COc1ccc(C(=O)NCc2cccs2)cc1S(=O)(=O)N1CCOCC1,0,2,0,3,-4,-1,/,/
O=C(c1cccc([N+](=O)[O-])c1)N1CCN(c2ccc(Cl)cc2)CC1,11*,2,-1,-5,2,1,2,-1
COc1cc(-c2noc(CCC(=O)Nc3cccnc3)n2)cc(OC)c1OC,4,-11,0,15,13*,-8,-1,2
C=CCSC1=N/C(=C\c2cc(OCC)c(OC(C)=O)c([N+](=O)[O-])c2)C(=O)S1,12*,-9,0,-3,5,-9,2,-1
C[C@@H]1CCCCO[C@H](CN(C)Cc2ccc(C(F)(F)F)cc2)[C@@H](C)CN([C@H](C)CO)C(=O)c2cc(NS(=O)(=O)c3cn(C)cn3)ccc2O1,-3,5,0,-2,3,7,/,/
CCN(CC)C(=O)CC[C@@H]1CC[C@]2(CCCN(Cc3cccnc3)C2)O1,-2,-1,0,/,-1,-3,/,/
Cc1cc(C)n(CCc2nc(-c3ccc(-c4ccccc4)cc3)cs2)n1,-2,2,-1,4,-2,-4,/,/
NC(=S)N/N=C/c1ccccc1OC(=O)/C=C/c1ccccc1,-54,-7,2,2,-105,2,/,/
Cc1ccc(-n2c(SCC(=O)Nc3ccc4c(c3)OCCO4)nnc2-c2cnccn2)cc1,1,1,0,/,1,-3,/,/
COc1cc(NC(=O)CCc2nc(-c3cccs3)no2)cc(OC)c1OC,0,5,0,14,-1,3,/,/
COC(=O)c1cc(C(=O)Nc2nnc(CC(C)C)s2)cc([N+](=O)[O-])c1,0,4,0,4,3,2,/,/
CCOC(=O)C1CCCN(C(=O)c2cccc(S(=O)(=O)N(Cc3ccccc3)c3ccccc3OC)c2)C1 (configuration not stated),9.7*,5,0,9,2,-7,-6,-3

# High-throughput results from PubChem BioAssay.
